The target in series [1] is Focal adhesion kinase 1 (Homo sapiens) (UniProt Q05397). The experiment in a line: Inhibition of recombinant human N-terminal His6-tagged FAK (411 to 686 residues) expressed in baculovirus infected Sf21 insect cells at 1000 nM using poly (Glu, Tyr)4:1 as substrate measured after 1 hr by ELISA relative to control. The procedure, abridged: (§1)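 Recombinant kinase was incubated with compound in reaction buffer containing 5 μM ATP, in wells precoated with poly(Glu,Tyr) 4:1, for 1 h at 37 °C. Phosphorylation was detected by ELISA.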

The target of series [2] is c-KIT (Homo sapiens, UniProt P10721). The experiment in a line: Inhibition of recombinant human N-terminal GST-tagged c-KIT (544 to end residues) expressed in baculovirus infected Sf21 insect cells at 10 nM using poly (Glu, Tyr)4:1 as substrate measured after 1 hr by ELISA relative to control. The following applies: probe poly (Glu, Tyr)4:1. A digest of the protocol: as §1

Series [3] deals with Insulin-like growth factor 1 receptor (Homo sapiens) (UniProt P08069). Kind of series: Inhibition of recombinant human N-terminal His6-tagged IGF1R (959 to end residues) expressed in baculovirus infected Sf21 insect cells at 100 nM using poly (Glu, Tyr)4:1 as substrate measured after 1 hr by ELISA relative to control. A digest of the protocol: (§2)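 ELISA kinase assay: recombinant kinase added to wells precoated with poly(Glu,Tyr)4:1 and incubated with compound in reaction buffer containing 5 μM ATP, 37 °C for 1 h; wells then washed before antibody detection.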
(An ELISA detects its analyte on a solid surface through an enzyme-linked reagent.)

The target in series [4] is Vascular endothelial growth factor receptor 3 (Homo sapiens) (UniProt P35916). The experiment in a line: Inhibition of recombinant VEGFR3 (unknown origin) at 1000 nM using poly (Glu, Tyr)4:1 as substrate measured after 1 hr by ELISA relative to control. A digest of the protocol: as §1
The target in series [5] is Fibroblast growth factor receptor 3 (Homo sapiens, UniProt P22607). The experiment in a line: Inhibition of recombinant human N-terminal His6-tagged FGFR3 (447 to 761 residues) expressed in baculovirus infected Sf21 insect cells at 1000 nM using poly (Glu, Tyr)4:1 as substrate measured after 1 hr by ELISA relative to control. A digest of the protocol:
as §1

The target of series [6] is Platelet-derived growth factor receptor beta (Homo sapiens) (UniProt P09619). Kind of series: Inhibition of recombinant human N-terminal His6-tagged PDGFRbeta (557 to end residues) expressed in baculovirus infected Sf21 insect cells at 100 nM using poly (Glu, Tyr)4:1 as substrate measured after 1 hr by ELISA relative to control. The procedure, abridged:
as §2

For series [7] the target is unchanged. Kind of series: Inhibition of recombinant human N-terminal His6-tagged PDGFRbeta (557 to end residues) expressed in baculovirus infected Sf21 insect cells at 10 nM using poly (Glu, Tyr)4:1 as substrate measured after 1 hr by ELISA relative to control. A digest of the protocol:
as §2

Series [8] has as its target Activated CDC42 kinase 1 (Homo sapiens) (UniProt Q07912). Kind of series: Inhibition of recombinant human N-terminal GST-tagged ACK1 (1 to 389 residues) expressed in baculovirus infected Sf21 insect cells at 100 nM using poly (Glu, Tyr)4:1 as substrate measured after 1 hr by ELISA relative to control. The procedure, abridged:
as §1

The target of series [9] is Fibroblast growth factor receptor 1 (Homo sapiens, UniProt P11362). The experiment in a line: Inhibition of recombinant human N-terminal GST-tagged FGFR1 (456 to 765 residues) expressed in baculovirus infected Sf21 insect cells using poly (Glu, Tyr)4:1 as substrate measured after 1 hr by ELISA. A digest of the protocol: as §1
The target in series [10] is Tyrosine-protein kinase ABL1 (Homo sapiens) (UniProt P00519). The experiment in a line: Inhibition of recombinant human N-terminal His6-tagged Abl (27 to end residues) expressed in baculovirus infected Sf21 insect cells at 10 nM using poly (Glu, Tyr)4:1 as substrate measured after 1 hr by ELISA relative to control. The procedure, abridged:
as §1

Series [11] has as its target Activated CDC42 kinase 1 (Homo sapiens) (UniProt Q07912). Kind of series: Inhibition of recombinant human N-terminal GST-tagged ACK1 (1 to 389 residues) expressed in baculovirus infected Sf21 insect cells at 1000 nM using poly (Glu, Tyr)4:1 as substrate measured after 1 hr by ELISA relative to control. A digest of the protocol:
as §1

Series [12] can be described thus: Cmax in Sprague-Dawley rat at 5 mg/kg, po administered via gavage by LC-MS/MS analysis. To be noted: in vivo. The arrangement: dose 5 mg/kg, route oral. Format: ADME, organism-based. A digest of the protocol:
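Male SD rats (200 ± 20 g) were fasted 12 h with free access to water, n = 3 per group. One group received 2 mg/kg iv in DMSO/EtOH/PEG300/saline (5/5/40/50). The other received 5 mg/kg by oral gavage in DMSO/HPMC (5/95). Femoral-vein plasma was taken at 15–1440 min, methanol-precipitated with internal standard, and measured by LC–MS/MS. Noncompartmental analysis; AUC by trapezoidal method.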

In series [13] the target is Vascular endothelial growth factor receptor 3 (Homo sapiens) (UniProt P35916). The experiment in a line: Inhibition of recombinant VEGFR3 (unknown origin) at 10 nM using poly (Glu, Tyr)4:1 as substrate measured after 1 hr by ELISA relative to control. A digest of the protocol: as §1
Series [14] can be described thus: Cytotoxicity against mouse RAW264.7 cells assessed as reduction in cell viability measured after 24 hrs by CCK8 assay. Format: cell-based. A digest of the protocol:
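RAW264.7 cells were seeded in triplicate in DMEM and exposed to compound for 24 h. CCK-8 was added, incubated 1 h, and absorbance read at 450 nm with 570 nm reference. CC50 from log(inhibitor) versus normalized response nonlinear fit.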
(In general: Formazan colour is commonly taken as a measure of viable cells.)

Series [15] deals with Platelet-derived growth factor receptor alpha (Homo sapiens) (UniProt P16234). The experiment in a line: Inhibition of recombinant human N-terminal His6-tagged PDGFRalpha (550 to end residues) expressed in baculovirus infected Sf21 insect cells at 100 nM using poly (Glu, Tyr)4:1 as substrate measured after 1 hr by ELISA relative to control. The procedure, abridged:
as §2

Series [16] is described as follows: Tmax in Sprague-Dawley rat at 5 mg/kg, po administered via gavage by LC-MS/MS analysis. Type of series: ADME, organism-based. To be noted: in vivo. The procedure, abridged:
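Male SD rats (200 ± 20 g), fasted 12 h, n = 3; oral gavage 5 mg/kg in DMSO/HPMC (5/95). Femoral vein blood at 15–1440 min; plasma precipitated with methanol plus internal standard, LC–MS/MS; noncompartmental analysis, Tmax observed directly, MRT = AUMC/AUC.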

Series [17] deals with Fibroblast growth factor receptor 4 (Homo sapiens, UniProt P22455). The experiment in a line: Inhibition of recombinant human N-terminal His6-tagged FGFR4 (442 to 755 residues) expressed in baculovirus infected Sf21 insect cells at 100 nM using poly (Glu, Tyr)4:1 as substrate measured after 1 hr by ELISA relative to control. A digest of the protocol: as §1
For series [18], the target named is Vascular endothelial growth factor receptor 1 (Homo sapiens) (UniProt P17948). The experiment in a line: Inhibition of recombinant human VEGFR1 expressed in Spodoptera frugiperda insect cells at 1000 nM using poly (Glu, Tyr)4:1 as substrate measured after 1 hr by ELISA relative to control. The procedure, abridged: as §2
Series [19] addresses Insulin receptor (Homo sapiens) (UniProt P06213). The experiment in a line: Inhibition of recombinant human N-terminal His6-tagged IR (1005 to 1310 residues) expressed in baculovirus infected Sf21 insect cells at 1000 nM using poly (Glu, Tyr)4:1 as substrate measured after 1 hr by ELISA relative to control. The procedure, abridged:
as §2

Molecules are shown by their SMILES. Where only a bound is given, the exact number is not on record here.

Chain of Platelet-derived growth factor receptor beta (Homo sapiens) (P09619 whole entry): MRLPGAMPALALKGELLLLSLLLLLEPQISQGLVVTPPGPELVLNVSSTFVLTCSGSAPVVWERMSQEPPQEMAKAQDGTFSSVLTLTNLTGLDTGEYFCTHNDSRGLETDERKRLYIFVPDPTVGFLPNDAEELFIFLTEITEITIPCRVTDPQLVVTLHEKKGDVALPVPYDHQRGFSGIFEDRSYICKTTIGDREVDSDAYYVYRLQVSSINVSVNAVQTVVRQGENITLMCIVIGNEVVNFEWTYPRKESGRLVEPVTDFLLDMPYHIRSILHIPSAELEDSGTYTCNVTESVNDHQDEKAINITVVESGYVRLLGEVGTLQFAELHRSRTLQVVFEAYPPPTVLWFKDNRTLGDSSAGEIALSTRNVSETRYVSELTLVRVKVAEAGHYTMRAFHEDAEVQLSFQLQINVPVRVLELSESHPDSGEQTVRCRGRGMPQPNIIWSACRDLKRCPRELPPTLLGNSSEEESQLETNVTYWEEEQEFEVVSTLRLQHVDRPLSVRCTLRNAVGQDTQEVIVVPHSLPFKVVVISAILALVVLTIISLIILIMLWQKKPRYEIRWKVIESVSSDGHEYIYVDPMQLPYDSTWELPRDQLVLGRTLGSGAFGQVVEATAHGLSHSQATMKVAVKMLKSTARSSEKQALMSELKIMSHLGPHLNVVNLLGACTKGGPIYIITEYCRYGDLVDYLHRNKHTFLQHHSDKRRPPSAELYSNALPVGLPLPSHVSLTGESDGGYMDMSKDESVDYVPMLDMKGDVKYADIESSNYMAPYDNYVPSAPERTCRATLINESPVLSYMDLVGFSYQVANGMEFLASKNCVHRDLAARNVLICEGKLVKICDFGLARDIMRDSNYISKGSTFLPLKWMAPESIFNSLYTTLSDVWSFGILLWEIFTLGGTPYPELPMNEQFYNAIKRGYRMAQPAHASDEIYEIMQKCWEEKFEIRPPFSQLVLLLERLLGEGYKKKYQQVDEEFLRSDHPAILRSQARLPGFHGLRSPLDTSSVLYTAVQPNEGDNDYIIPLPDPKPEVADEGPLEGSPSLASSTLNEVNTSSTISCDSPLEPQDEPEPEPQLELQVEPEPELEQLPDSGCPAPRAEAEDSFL
Chain of Activated CDC42 kinase 1 (Homo sapiens) (Q07912 whole entry, looked up, the tested form may be a part): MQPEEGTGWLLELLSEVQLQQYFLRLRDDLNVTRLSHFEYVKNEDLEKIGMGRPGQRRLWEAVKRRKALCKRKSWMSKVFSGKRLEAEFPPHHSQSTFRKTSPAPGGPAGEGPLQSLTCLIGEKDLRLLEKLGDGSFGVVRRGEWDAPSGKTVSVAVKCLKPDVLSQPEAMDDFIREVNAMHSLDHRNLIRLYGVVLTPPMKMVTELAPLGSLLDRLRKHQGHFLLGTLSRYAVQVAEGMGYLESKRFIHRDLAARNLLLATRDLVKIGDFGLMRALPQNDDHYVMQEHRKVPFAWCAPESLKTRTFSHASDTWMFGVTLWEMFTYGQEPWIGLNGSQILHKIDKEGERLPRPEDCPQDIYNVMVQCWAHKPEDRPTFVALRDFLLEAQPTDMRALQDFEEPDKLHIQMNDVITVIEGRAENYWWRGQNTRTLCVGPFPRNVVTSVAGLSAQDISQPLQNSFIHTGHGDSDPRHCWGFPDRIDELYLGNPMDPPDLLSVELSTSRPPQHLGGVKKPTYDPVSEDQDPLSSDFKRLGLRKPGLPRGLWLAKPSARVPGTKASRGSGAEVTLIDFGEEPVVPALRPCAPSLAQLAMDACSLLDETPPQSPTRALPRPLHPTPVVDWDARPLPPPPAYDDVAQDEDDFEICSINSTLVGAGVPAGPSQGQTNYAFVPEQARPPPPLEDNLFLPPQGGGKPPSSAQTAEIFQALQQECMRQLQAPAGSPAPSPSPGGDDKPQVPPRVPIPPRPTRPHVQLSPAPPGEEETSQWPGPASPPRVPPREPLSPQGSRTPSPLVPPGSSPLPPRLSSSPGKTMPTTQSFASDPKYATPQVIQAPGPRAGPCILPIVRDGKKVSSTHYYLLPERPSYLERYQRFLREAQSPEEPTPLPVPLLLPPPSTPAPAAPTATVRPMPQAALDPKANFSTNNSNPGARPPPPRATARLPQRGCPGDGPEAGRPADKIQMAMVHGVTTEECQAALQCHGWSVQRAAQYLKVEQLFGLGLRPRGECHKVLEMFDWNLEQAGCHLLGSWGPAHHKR
Chain of Vascular endothelial growth factor receptor 3 (Homo sapiens) (P35916 whole entry, the tested form may be a part): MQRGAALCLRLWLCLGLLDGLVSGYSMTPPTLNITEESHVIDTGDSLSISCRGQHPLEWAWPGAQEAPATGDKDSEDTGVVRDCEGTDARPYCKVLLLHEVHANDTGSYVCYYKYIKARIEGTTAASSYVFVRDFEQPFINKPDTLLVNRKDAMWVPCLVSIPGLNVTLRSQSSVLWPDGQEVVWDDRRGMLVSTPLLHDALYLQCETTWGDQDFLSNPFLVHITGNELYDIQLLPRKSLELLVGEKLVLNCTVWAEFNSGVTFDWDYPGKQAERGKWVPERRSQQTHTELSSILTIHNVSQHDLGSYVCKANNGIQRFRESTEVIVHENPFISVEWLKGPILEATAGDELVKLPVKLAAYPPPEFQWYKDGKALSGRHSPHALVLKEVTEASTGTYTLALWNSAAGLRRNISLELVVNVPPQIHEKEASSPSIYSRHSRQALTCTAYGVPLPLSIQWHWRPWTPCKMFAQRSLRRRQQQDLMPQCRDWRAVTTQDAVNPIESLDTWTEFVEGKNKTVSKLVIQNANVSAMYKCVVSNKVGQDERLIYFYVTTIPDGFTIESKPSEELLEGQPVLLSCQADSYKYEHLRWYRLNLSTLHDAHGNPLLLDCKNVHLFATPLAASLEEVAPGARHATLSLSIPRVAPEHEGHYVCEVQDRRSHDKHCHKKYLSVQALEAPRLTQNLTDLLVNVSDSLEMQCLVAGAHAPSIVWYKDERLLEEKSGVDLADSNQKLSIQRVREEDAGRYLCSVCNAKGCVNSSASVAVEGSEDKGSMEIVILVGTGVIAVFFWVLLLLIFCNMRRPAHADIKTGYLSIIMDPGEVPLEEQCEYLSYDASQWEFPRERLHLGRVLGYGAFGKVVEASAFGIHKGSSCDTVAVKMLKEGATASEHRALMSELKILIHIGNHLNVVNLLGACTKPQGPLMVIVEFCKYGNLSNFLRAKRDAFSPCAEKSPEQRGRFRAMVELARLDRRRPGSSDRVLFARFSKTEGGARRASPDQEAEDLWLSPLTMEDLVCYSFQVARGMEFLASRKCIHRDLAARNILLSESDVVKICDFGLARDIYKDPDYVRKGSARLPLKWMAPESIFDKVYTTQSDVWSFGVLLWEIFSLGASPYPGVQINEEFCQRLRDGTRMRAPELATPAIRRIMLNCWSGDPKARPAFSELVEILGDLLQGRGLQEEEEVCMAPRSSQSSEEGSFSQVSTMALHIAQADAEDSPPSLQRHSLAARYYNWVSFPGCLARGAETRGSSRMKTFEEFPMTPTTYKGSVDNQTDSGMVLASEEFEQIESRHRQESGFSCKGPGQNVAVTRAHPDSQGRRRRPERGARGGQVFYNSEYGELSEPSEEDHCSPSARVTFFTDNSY
Chain of Tyrosine-protein kinase ABL1 (Homo sapiens) (P00519 whole entry): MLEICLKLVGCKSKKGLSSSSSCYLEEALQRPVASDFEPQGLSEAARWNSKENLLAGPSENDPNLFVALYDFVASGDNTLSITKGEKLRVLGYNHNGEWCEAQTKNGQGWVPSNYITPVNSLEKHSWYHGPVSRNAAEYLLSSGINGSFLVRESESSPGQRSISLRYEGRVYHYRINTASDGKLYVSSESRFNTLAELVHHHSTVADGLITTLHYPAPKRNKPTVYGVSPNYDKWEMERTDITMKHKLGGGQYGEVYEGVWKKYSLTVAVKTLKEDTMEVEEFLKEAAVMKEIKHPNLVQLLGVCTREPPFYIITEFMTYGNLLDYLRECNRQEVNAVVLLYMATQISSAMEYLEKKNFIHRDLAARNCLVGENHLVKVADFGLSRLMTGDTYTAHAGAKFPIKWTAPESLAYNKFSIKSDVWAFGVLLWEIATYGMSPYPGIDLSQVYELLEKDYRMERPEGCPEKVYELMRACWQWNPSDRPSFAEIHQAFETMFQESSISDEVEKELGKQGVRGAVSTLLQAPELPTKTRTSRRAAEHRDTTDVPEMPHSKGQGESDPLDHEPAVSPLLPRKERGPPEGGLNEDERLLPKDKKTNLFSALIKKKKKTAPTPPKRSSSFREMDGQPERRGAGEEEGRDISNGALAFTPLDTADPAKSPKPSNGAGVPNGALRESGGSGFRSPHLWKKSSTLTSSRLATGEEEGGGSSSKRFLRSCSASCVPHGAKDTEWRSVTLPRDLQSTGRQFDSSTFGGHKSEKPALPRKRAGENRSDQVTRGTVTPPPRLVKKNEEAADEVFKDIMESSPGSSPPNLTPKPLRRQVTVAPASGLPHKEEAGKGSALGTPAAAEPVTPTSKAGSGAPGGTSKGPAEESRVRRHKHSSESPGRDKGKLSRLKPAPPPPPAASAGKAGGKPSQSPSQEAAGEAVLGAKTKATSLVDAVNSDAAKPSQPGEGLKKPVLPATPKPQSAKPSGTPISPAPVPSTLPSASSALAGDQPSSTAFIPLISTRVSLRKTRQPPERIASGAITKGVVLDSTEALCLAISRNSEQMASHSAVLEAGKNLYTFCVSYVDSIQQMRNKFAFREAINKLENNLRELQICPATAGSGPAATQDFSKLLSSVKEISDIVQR

`Cc1ccc(C(=O)Nc2ccc(Cl)cc2)cc1C#Cc1cc(-c2cnn(C)c2)cnc1N`: the inhibition amounted to 10.8% in series [1]; 0% in [3]; 100% in [4]; 2.3% in [5]; 70.5% in series [6]; 14.7% in series [7]. Further, the inhibition in series [8] stood at 10.3%; in [10] it was 0%; in series [11] it was 30.9%; in series [13] it was 27.3%; in [15], 83.9%; in series [17], 0%. Also, the inhibition in [18] is 89.8%; in [19], 0%. In addition, the inhibition at 1 h, 0.01 µM in series [2] turned out to be 70.4%. Moreover, the concentration for half-maximal inhibition (IC50) in series [9] is above 1 µM. The same compound displayed a Cmax in series [12] of 166 ng/mL. Also, the CC50 at 24 h in [14] stood at 66 µM. Also, in [16], the Tmax worked out at 4 h.

What is called inhibition is how much of the control response was suppressed. A word on the IC50: it is the concentration that gives 50% inhibition. The Cmax is the maximum level reached in the sampled fluid or tissue. The CC50 is the concentration at which the toxic effect on the cells reaches its halfway point. As usually defined, the Tmax is the time from dosing to the highest level.
